The subject of experiment [1] is Klebsiella pneumoniae. Description: Inhibition of Klebsiella pneumoniae metallo-beta-lactamase IMP-1 expressed in Escherichia coli BL21(DE3) using CENTA as substrate at 10 uM by spectrophotometric analysis. The essentials: (§1)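 Single-point screen with inhibitor at 10 µM against IMP-1 lacking the 21-residue signal peptide (2 nM final). Buffer was 50 mM HEPES pH 7.0 with 0.1 M NaCl, 100 µM ZnCl2 and BSA at 20 µg/mL. Substrate was CENTA at 70 µM. CENTA hydrolysis was followed by 4-nitrophenolate absorbance at 405 nm and reported as percent inhibition.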

Experiment [2] deals with Klebsiella pneumoniae. Description: Competitive inhibition of Klebsiella pneumoniae metallo-beta-lactamase IMP-1 expressed in Escherichia coli BL21(DE3) using CENTA as substrate by spectrophotometric analysis. The essentials: (§2)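 IMP-1 lacking the first 21 signal-peptide residues, recombinantly expressed and purified, at 2 nM final. Buffer was 50 mM HEPES, 0.1 M NaCl, 100 µM ZnCl2, pH 7.0, with BSA at 20 µg/mL final. CENTA was varied from 5 to 70 µM final at three inhibitor concentrations. 4-Nitrophenolate release was read at 405 nm on a plate reader, and data were fitted by non-linear regression.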

Experiment [3] concerns Klebsiella pneumoniae. Put plainly: Uncompetitive inhibition of Klebsiella pneumoniae metallo-beta-lactamase IMP-1 expressed in Escherichia coli BL21(DE3) using CENTA as substrate by spectrophotometric analysis. The essentials:
as §2

Experiment [4] deals with Beta-lactamase (Pseudomonas aeruginosa) (UniProt Q79MP6). Description: Inhibition of Pseudomonas aeruginosa metallo-beta-lactamase IMP-1 expressed in Escherichia coli BL21(DE3) using CENTA as substrate at 10 uM by spectrophotometric analysis. The method in brief: as §1
Sequence of Beta-lactamase (Pseudomonas aeruginosa) (Q79MP6 19-246 limits assumed): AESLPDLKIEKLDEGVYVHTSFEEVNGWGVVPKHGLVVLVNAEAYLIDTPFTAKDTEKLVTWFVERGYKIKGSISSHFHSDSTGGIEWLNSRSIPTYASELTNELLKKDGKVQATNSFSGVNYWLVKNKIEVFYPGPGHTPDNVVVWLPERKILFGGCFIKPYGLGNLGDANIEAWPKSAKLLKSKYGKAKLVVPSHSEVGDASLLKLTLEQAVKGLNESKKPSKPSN
The target is the same in experiment [5]. Put plainly: Competitive inhibition of Pseudomonas aeruginosa metallo-beta-lactamase IMP-1 expressed in Escherichia coli BL21(DE3) using CENTA as substrate by spectrophotometric analysis. The method in brief: as §2
Experiment [6] shares this target. Description: Uncompetitive inhibition of Pseudomonas aeruginosa metallo-beta-lactamase IMP-1 expressed in Escherichia coli BL21(DE3) using CENTA as substrate by spectrophotometric analysis. The method in brief:
as §2

The term inhibition denotes the percentage by which the read-out fell short of the control.

With `COc1ccc(-n2c(-c3ccccc3)c(-c3ccccc3)c3c(Cl)ncnc32)cc1`, the inhibition (with Klebsiella pneumoniae [1]; in experiment [4]) was 15% in each case. The Kic (with Klebsiella pneumoniae [2]; in experiment [5]) was 12 µM each time. Further, the Kiuc (with Klebsiella pneumoniae [3]; in experiment [6]) was 182 µM throughout.

Turning to `Cc1ccc(-n2c(-c3ccccc3)c(-c3ccccc3)c3c(N/N=C/c4ccccc4)ncnc32)cc1`, the inhibition (with Klebsiella pneumoniae [1]; in experiment [4]) was 13% each time. Besides, the Kic (in the experiment with Klebsiella pneumoniae [2]; in experiment [5]) was 18 µM throughout.

Consider `COc1ccc(-n2cc(-c3ccccc3)c(C#N)c2N)cc1`, for which the inhibition (with Klebsiella pneumoniae [1]; in experiment [4]) was 0% each time.

In the case of `COc1ccc(-n2c3c(c(-c4ccccc4)c2-c2ccccc2)C(=C(C#N)C#N)NC=N3)cc1`, the inhibition (with Klebsiella pneumoniae [1]; in experiment [4]) was 17% each time. The Kic (in the experiment on Klebsiella pneumoniae [2]; in experiment [5]) was 29 µM throughout. In addition, the Kiuc (in the experiment with Klebsiella pneumoniae [3]; in experiment [6]) was 225 µM in each case.

Turning to `Cc1ccc(-n2c(-c3ccccc3)c(-c3ccccc3)c3c2ncn2c(=S)[nH]nc32)cc1`, the inhibition (with Klebsiella pneumoniae [1]; in experiment [4]) was 14% in each case. Further, the Kic (in the experiment with Klebsiella pneumoniae [2]; in experiment [5]) was 15 µM in each case.

`Cc1ccc(-n2cc(-c3ccccc3)c3c(Cl)ncnc32)cc1`: the inhibition (with Klebsiella pneumoniae [1]; in experiment [4]) was 9% throughout. Also, the Kic (in the experiment on Klebsiella pneumoniae [2]; in experiment [5]) was 33 µM each time. Besides, the Kiuc (with Klebsiella pneumoniae [3]; in experiment [6]) was 106 µM in each case.

On to `Cc1ccc(-n2c(-c3ccccc3)c(-c3ccccc3)c3c2ncn2cnnc32)cc1`, for which the inhibition (in the experiment on Klebsiella pneumoniae [1]; in experiment [4]) was 4% in each case.

As for `Cc1ccc(-n2c(-c3ccccc3)c(-c3ccccc3)c3c(Cl)ncnc32)cc1`, the inhibition (with Klebsiella pneumoniae [1]; in experiment [4]) was 10% throughout. Besides, the Kic (in the experiment on Klebsiella pneumoniae [2]; in experiment [5]) was 19 µM each time. In addition, the Kiuc (in the experiment with Klebsiella pneumoniae [3]; in experiment [6]) was 112 µM throughout.

Regarding `Cc1ccc(-n2c(-c3ccccc3)c(-c3ccccc3)c3c2ncn2c(C)nnc32)cc1`, the inhibition (with Klebsiella pneumoniae [1]; in experiment [4]) was 7% each time.

Regarding `Cc1ccc(-n2cc(-c3ccccc3)c(C#N)c2N)cc1`, the inhibition (in the experiment with Klebsiella pneumoniae [1]; in experiment [4]) was 0% each time.

`Cc1ccc(-n2cc(-c3ccccc3)c3c(O)ncnc32)cc1`: the inhibition (in the experiment on Klebsiella pneumoniae [1]; in experiment [4]) was 0% throughout.

(Values after ChEMBL document CHEMBL1909495, “Synthesis and kinetic testing of new inhibitors for a metallo-β-lactamase from Klebsiella pneumonia and Pseudomonas aeruginosa” (Eur J Med Chem, 2011).)
